Laboratory results as given in ChEMBL document CHEMBL1629583, “Establishment of in vitro susceptibility testing methodologies and comparative activities of piperacillin in combination with the penem {beta}-lactamase inhibitor BLI-489” (2009).

Experiments:
Format in all cases: functional
[1] = test system: Acinetobacter baumannii; test: Antimicrobial activity against Acinetobacter baumannii clinical isolate after 18 to 22 hrs by broth microdilution method in presence of beta-lactamase inhibitor Tazobactam
Summary of the method: (§1)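 Piperacillin-tazobactam was tested on recent clinical isolates by CLSI broth microdilution in Mueller-Hinton II broth, with tazobactam at constant 4 μg/ml. Wells held 10^5 CFU/ml and were incubated 18 to 22 h at 35°C in ambient air. MIC was the lowest concentration with no growth visible to the unaided eye.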

[2] = test system: Enterococcus hirae; test: Antimicrobial activity against Enterococcus hirae clinical isolate after 18 to 22 hrs by broth microdilution method in presence of beta-lactamase inhibitor BLI-489
Summary of the method: (§2)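 CLSI broth microdilution in Mueller-Hinton II broth. Serial dilutions of piperacillin were tested with BLI-489 held at a constant 4 μg/ml. Inoculum was 10^5 CFU/ml. Plates were incubated 18 to 22 h at 35°C in ambient air. MIC was the lowest concentration giving complete growth inhibition by unaided eye.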

[3] = test system: Providencia rettgeri; test: Antimicrobial activity against Providencia rettgeri clinical isolate after 18 to 22 hrs by broth microdilution method in presence of beta-lactamase inhibitor Tazobactam
Summary of the method: (§3)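 Piperacillin-tazobactam was tested by CLSI broth microdilution in Mueller-Hinton II broth against clinical isolates. Inoculum was 10^5 CFU/ml, with 18 to 22 h incubation at 35°C in ambient air. MIC was read as the lowest concentration completely inhibiting visible growth.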

[4] = test system: Morganella morganii; test: Antimicrobial activity against Morganella morganii clinical isolate after 18 to 22 hrs by broth microdilution method in presence of beta-lactamase inhibitor Tazobactam; summary of the method: as §3
[5] = test system: Clostridium perfringens; test: Antimicrobial activity against Clostridium perfringens clinical isolate after 18 to 22 hrs by broth microdilution method
[6] = test system: Serratia marcescens; test: Antimicrobial activity against AmpC beta-lactamase-producing Serratia marcescens clinical isolate after 18 to 22 hrs by broth microdilution method in presence of beta-lactamase inhibitor Tazobactam; summary of the method: as §1
[7] = test system: Enterococcus hirae; test: Antimicrobial activity against Enterococcus hirae clinical isolate after 18 to 22 hrs by broth microdilution method in presence of beta-lactamase inhibitor Tazobactam; summary of the method: as §3
[8] = test system: Proteus vulgaris; test: Antimicrobial activity against Proteus vulgaris clinical isolate after 18 to 22 hrs by broth microdilution method in presence of beta-lactamase inhibitor Tazobactam; summary of the method: as §3
[9] = test system: Staphylococcus haemolyticus; test: Antimicrobial activity against Staphylococcus haemolyticus clinical isolate after 18 to 22 hrs by broth microdilution method in presence of beta-lactamase inhibitor BLI-489; summary of the method: as §2
[10] = test system: Enterococcus gallinarum; test: Antimicrobial activity against Enterococcus gallinarum clinical isolate after 18 to 22 hrs by broth microdilution method in presence of beta-lactamase inhibitor BLI-489; summary of the method: as §2
[11] = test system: Streptococcus pneumoniae; test: Antimicrobial activity against penicillin-resistant Streptococcus pneumoniae clinical isolate after 18 to 22 hrs by broth microdilution method in presence of beta-lactamase inhibitor Tazobactam
Summary of the method: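 CLSI broth microdilution in Mueller-Hinton II broth with 5% lysed horse blood. Antibiotic in serial dilution with the β-lactamase inhibitor held at a constant 4 μg/ml. Inoculum 10^5 CFU/ml. Incubated 18 to 22 h at 35°C in ambient air. MIC is the lowest concentration with no growth visible to the eye.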

[12] = test system: Serratia marcescens; test: Antimicrobial activity against AmpC beta-lactamase-producing Serratia marcescens clinical isolate after 18 to 22 hrs by broth microdilution method in presence of beta-lactamase inhibitor BLI-489
Summary of the method: (§4)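 CLSI broth microdilution in Mueller-Hinton II broth. Piperacillin serial dilutions were combined with BLI-489 held constant at 4 μg/ml. Inoculum was 10^5 CFU/ml. Plates were incubated 18 to 22 h at 35°C in ambient air. MIC was the lowest concentration completely inhibiting growth seen by the unaided eye. Piperacillin-tazobactam interpretive criteria were applied.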

[13] = test system: Staphylococcus haemolyticus; test: Antimicrobial activity against Staphylococcus haemolyticus clinical isolate after 18 to 22 hrs by broth microdilution method in presence of beta-lactamase inhibitor Tazobactam; summary of the method: as §3
[14] = test system: Clostridium perfringens; test: Antimicrobial activity against Clostridium perfringens clinical isolate after 18 to 22 hrs by broth microdilution method in presence of beta-lactamase inhibitor Tazobactam
[15] = test system: Acinetobacter johnsonii; test: Antimicrobial activity against Acinetobacter johnsonii clinical isolate after 18 to 22 hrs by broth microdilution method in presence of beta-lactamase inhibitor Tazobactam; summary of the method: as §1
[16] = test system: Klebsiella pneumoniae; test: Antimicrobial activity against class A extended spectrum beta-lactamase- and class D OXA- producing Klebsiella pneumoniae clinical isolate after 18 to 22 hrs by broth microdilution method in presence of beta-lactamase inhibitor Tazobactam; summary of the method: as §3
[17] = test system: Escherichia coli; test: Antimicrobial activity against AmpC beta-lactamase-producing Escherichia coli clinical isolate after 18 to 22 hrs by broth microdilution method in presence of beta-lactamase inhibitor Tazobactam; summary of the method: as §1
[18] = test system: Enterococcus casseliflavus; test: Antimicrobial activity against Enterococcus casseliflavus clinical isolate after 18 to 22 hrs by broth microdilution method in presence of beta-lactamase inhibitor BLI-489; summary of the method: as §4
[19] = test system: Proteus mirabilis; test: Antimicrobial activity against Proteus mirabilis clinical isolate after 18 to 22 hrs by broth microdilution method in presence of beta-lactamase inhibitor BLI-489; summary of the method: as §2
[20] = test system: Escherichia coli; test: Antimicrobial activity against class A extended spectrum beta-lactamase- and class D OXA- producing Escherichia coli clinical isolate after 18 to 22 hrs by broth microdilution method in presence of beta-lactamase inhibitor Tazobactam
[21] = test system: Acinetobacter calcoaceticus; test: Antimicrobial activity against Acinetobacter calcoaceticus clinical isolate after 18 to 22 hrs by broth microdilution method in presence of beta-lactamase inhibitor Tazobactam; summary of the method: as §1
[22] = test system: Acinetobacter haemolyticus; test: Antimicrobial activity against Acinetobacter haemolyticus clinical isolate after 18 to 22 hrs by broth microdilution method in presence of beta-lactamase inhibitor Tazobactam; summary of the method: as §1
[23] = test system: Proteus mirabilis; test: Antimicrobial activity against Proteus mirabilis clinical isolate after 18 to 22 hrs by broth microdilution method in presence of beta-lactamase inhibitor Tazobactam; summary of the method: as §3
[24] = test system: Enterococcus gallinarum; test: Antimicrobial activity against Enterococcus gallinarum clinical isolate after 18 to 22 hrs by broth microdilution method in presence of beta-lactamase inhibitor Tazobactam; summary of the method: as §3
[25] = test system: Streptococcus pyogenes; test: Antimicrobial activity against Streptococcus pyogenes clinical isolate after 18 to 22 hrs by broth microdilution method in presence of beta-lactamase inhibitor Tazobactam
Summary of the method: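 Streptococcal isolates were tested with piperacillin-tazobactam by CLSI broth microdilution in Mueller-Hinton II broth supplemented with 5% lysed horse blood. Inoculum was 10^5 CFU/ml, incubated 18 to 22 h at 35°C in ambient air. Visual endpoint: lowest concentration with complete inhibition.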

CCN1CCN(C(=O)N[C@@H](C(=O)N[C@@H]2C(=O)N3[C@@H]2SC(C)(C)[C@@H]3C(=O)O)c2ccccc2)C(=O)C1=O [PIPERACILLIN]
0.06 mg/L: MIC50 [5] | MIC90 [25]
16 mg/L: MIC90 [3] | MIC90 [6] | MIC90 [7] | MIC50 [16] | MIC90 [24]
32 mg/L: MIC50 [9] | MIC50 [13] | MIC90 [15] | MIC90 [22]
4 mg/L: MIC50 [7] | MIC90 [11] | MIC50 [17] | MIC50 [24]
≤ 0.12 mg/L: MIC50 [15] | MIC50 [22]
> 128 mg/L: MIC50 [1] | MIC90 [1] | MIC90 [9] | MIC90 [13] | MIC90 [16] | MIC50 [21] | MIC90 [21]
1 mg/L: MIC90 [4] | MIC50 [20]
0.5 mg/L: MIC50 [4] | MIC50 [8] | MIC90 [19]
8 mg/L: MIC90 [2] | MIC50 [6] | MIC90 [10] | MIC90 [12] | MIC90 [17] | MIC90 [18]
2 mg/L: MIC50 [2] | MIC50 [3] | MIC90 [8] | MIC50 [10] | MIC50 [11] | MIC50 [12] | MIC50 [18] | MIC90 [20] | MIC90 [23]
≤ 0.015 mg/L: MIC [14] | MIC50 [14]
0.25 mg/L: MIC90 [5] | MIC50 [19] | MIC50 [23]
0.03 mg/L: MIC90 [14] | MIC50 [25]
